From ChEMBL document CHEMBL1127577, “Identification of tricyclic analogs related to ellagic acid as potent/selective tyrosine protein kinase inhibitors” (J Med Chem, 1994) come the findings set out here.

In data set [1] the target is Proto-oncogene tyrosine-protein kinase Src (Homo sapiens, UniProt P12931). The experiment in a line: Tested for in vitro inhibitory activity against tyrosine protein kinase pp60 c-src. A digest of the protocol: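 pp60c-src purified from human platelet membrane vesicles by anti-src immunoaffinity chromatography. Reaction stopped after 45 min with 5% phosphoric acid; nitrocellulose filter capture. Six inhibitor concentrations in triplicate; IC50 from mean of ≥2 determinations.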

Data set [2] deals with cAMP-dependent protein kinase (PKA) (Homo sapiens, UniProt P22694+P17612+P22612). The experiment in a line: In vitro inhibitory activity against protein kinase A. It is filed as protein assay, unidentified. The method, boiled down: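 PKA catalytic subunit, 0.8 unit/assay, with Kemptide (LRRASLG) at 10 µg/mL. Buffers and procedure as for the src assay: 50 mM HEPES pH 7.4, 0.015% Brij 35, 0.1 mM EDTA, [γ-32P]ATP transfer, phosphoric acid stop, filter capture. Six inhibitor concentrations in triplicate; IC50 from mean of ≥2 determinations.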

A short description of data set [3]: Reaction rate parameter value for phosphate with transfer with respect to ATP. The method, boiled down:
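Platelet pp60c-src, same peptide-phosphorylation assay run at four ATP levels (5, 50, 400 µM, 2 mM), six inhibitor concentrations in triplicate at each. Apparent KM and Vmax shifts used to pick an inhibition model; data fitted for KM, Vmax and KI, with fit quality given as RMS. Values from a representative experiment with substrate-only controls.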

“And” between values parts separate entries of the source, which are not always exact repeats. Equal values may be shown once.

Sequence of Proto-oncogene tyrosine-protein kinase Src (P12931 2-536 limits assumed): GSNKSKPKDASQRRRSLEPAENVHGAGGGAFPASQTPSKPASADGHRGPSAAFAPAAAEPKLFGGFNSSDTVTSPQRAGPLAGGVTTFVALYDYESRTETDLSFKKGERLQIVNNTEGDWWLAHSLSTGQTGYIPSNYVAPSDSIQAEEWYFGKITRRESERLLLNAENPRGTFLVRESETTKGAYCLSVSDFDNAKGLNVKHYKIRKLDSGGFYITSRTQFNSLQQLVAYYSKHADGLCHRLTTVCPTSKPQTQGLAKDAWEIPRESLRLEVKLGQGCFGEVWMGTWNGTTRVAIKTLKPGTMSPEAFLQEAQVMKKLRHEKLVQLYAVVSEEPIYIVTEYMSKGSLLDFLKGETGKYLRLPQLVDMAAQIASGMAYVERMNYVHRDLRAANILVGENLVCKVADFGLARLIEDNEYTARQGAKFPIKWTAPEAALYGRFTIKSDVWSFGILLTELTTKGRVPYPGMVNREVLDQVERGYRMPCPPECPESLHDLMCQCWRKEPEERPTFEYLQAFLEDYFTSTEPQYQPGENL

One may read the IC50 as the concentration that gives 50% inhibition. In the case of `Oc1cc2c3cc(O)c(O)cc3n(Cc3cccnc3)c2cc1O`, the half-maximal inhibitory concentration (IC50) in data set [1] was 8 µM; in data set [2], 108 µM.

On to `O=[N+]([O-])c1ccc(S(=O)(=O)n2c3cc(O)c(O)cc3c3ccc(O)c(O)c32)cc1`, for which the values for the IC50 in data set [1] and in data set [2] were 12 µM and 168 µM, respectively.

For `O=c1c2cc(O)c(O)cc2c2cc(O)c(O)cc2n1Cc1ccc(S(=O)(=O)c2ccccc2)cc1`, the half-maximal inhibitory concentration (IC50) in data set [1] worked out at 2 µM; in data set [2], 51 µM.

In the case of `Oc1cc2nc(O)c3c(O)c(O)ccc3c2cc1O`, the figures for the IC50 in data set [1] and in data set [2] were 0.9 µM and 92 µM, respectively.

In the case of `O=c1c2c(O)c(O)ccc2c2cc(O)c(O)cc2n1Cc1ccc(S(=O)(=O)c2ccccc2)cc1`, the figures for the IC50 in data set [1] and in data set [2] were 7.2 µM and 634 µM, respectively.

`CS(=O)(=O)c1ccc(C(=O)n2c3cc(O)c(O)cc3c3c(Br)cc(O)c(O)c32)cc1`: the figures for the IC50 in data set [1] and in data set [2] were 9 µM and 4 µM, respectively.

On to `O=C(c1ccc2ccccc2c1)n1c2cc(O)c(O)cc2c2ccc(O)c(O)c21`, for which the IC50 in data set [1] came to 0.5 µM; in data set [2] it was 1 µM.

Take `O=C(c1ccc(-c2ccccc2)cc1)n1c2cc(O)c(O)cc2c2ccc(O)c(O)c21`: the half-maximal inhibitory concentration (IC50) was 0.6 µM in data set [1] and 3.2 µM in data set [2].

As to `N#Cc1ccc(Cn2c3cc(O)c(O)cc3c3c(Br)cc(O)c(O)c32)cc1`, the IC50 is 0.9 µM in data set [1] and 6.6 µM in data set [2].

For `Oc1cc2c3ccc(O)c(O)c3n(Cc3c(Cl)cccc3Cl)c2cc1O`, the values for the IC50 in data set [1] and in data set [2] were 0.9 µM and 435 µM, respectively.

As for `CS(=O)(=O)c1ccc(C(=O)n2c3cc(O)c(O)cc3c3ccc(O)c(O)c32)cc1`, the values for the IC50 in data set [1] and in data set [2] were 0.4 µM and 40 µM, respectively.

Consider `O=c1c2cc(O)c(O)cc2c2cc(O)c(O)cc2n1Cc1ccc([N+](=O)[O-])cc1`, for which the figures for the IC50 in data set [1] and in data set [2] were 0.9 µM and 8.4 µM, respectively.

`O=S(=O)(c1ccccc1)c1ccc(Cn2c3cc(O)c(O)cc3c3ccc(O)c(O)c32)cc1`: the IC50 in data set [1] was determined as 0.6 µM; in data set [2], 317 µM.

For the molecule `O=S(=O)(c1ccccc1)n1c2cc(O)c(O)cc2c2ccc(O)c(O)c21`, the values for the IC50 in data set [1] and in data set [2] were 15 µM and 250 µM, respectively.

For the molecule `Oc1cc2c3ccc(O)c(O)c3n(Cc3ccc(Br)cc3)c2cc1O`, the half-maximal inhibitory concentration (IC50) in data set [1] came to 3.4 µM; in data set [2] it was 374 µM.

For `N#Cc1ccc(Cn2c3cc(O)c(O)cc3c3ccc(O)c(O)c32)cc1`, the IC50 in data set [1] was determined as 0.4 µM; in data set [2], 275 µM.

Take `Oc1cc2nc(O)c3cc(O)c(O)cc3c2cc1O`: the IC50 was 1 µM in data set [1] and more than 800 µM in data set [2].

With `O=C(c1ccccc1)n1c2cc(O)c(O)cc2c2cc(O)c(O)cc21`, the values for the IC50 in data set [1] and in data set [2] were 4 µM and 415 µM, respectively.

For the molecule `CC(C)(C)c1ccc(C(=O)n2c3cc(O)c(O)cc3c3ccc(O)c(O)c32)cc1`, the IC50 amounted to 0.7 µM in data set [1] and 50 µM in data set [2].

With `O=C(c1ccc(Br)cc1)n1c2cc(O)c(O)cc2c2ccc(O)c(O)c21`, the IC50 was found to be 1.4 µM in data set [1] and 4.2 µM in data set [2].

On to `O=S(=O)(c1cc(Cl)ccc1Cl)n1c2cc(O)c(O)cc2c2ccc(O)c(O)c21`, for which the IC50 in data set [1] is 7.7 µM; in data set [2], 223 µM.

As for `Oc1cc2c3ccc(O)c(O)c3n(Cc3ccccc3)c2cc1O`, the IC50 in data set [1] came to 2 µM; in data set [2], 210 µM.

On to `O=S(=O)(Cc1ccccc1)n1c2cc(O)c(O)cc2c2ccc(O)c(O)c21`, for which the IC50 in data set [1] is 14 µM; in data set [2] it was 78 µM.

On to `O=C(c1ccc(C(F)(F)F)cc1)n1c2cc(O)c(O)cc2c2ccc(O)c(O)c21`, for which the IC50 in data set [1] amounted to 0.7 µM; in data set [2] it was 10 µM.

In the case of `O=C(c1cccc([N+](=O)[O-])c1)n1c2cc(O)c(O)cc2c2ccc(O)c(O)c21`, the IC50 in data set [1] was determined as 0.6 µM; in data set [2], 1.5 µM.

Take `O=c1c2cc(O)c(O)cc2c2cc(O)c(O)cc2n1Cc1ccc(Cl)c(Cl)c1`: the 50% inhibitory concentration (IC50) in data set [1] came to 1.3 µM; in data set [2], 20 µM.

`Oc1cc2[nH]c3c(O)c(O)ccc3c2cc1O`: the IC50 in data set [1] turned out to be 0.8 µM; in data set [2], 47 µM.

Take `Oc1cc2[nH]c3c(O)c(O)cc(Br)c3c2cc1O`: the IC50 in data set [1] came to 0.6 µM; in data set [2] it was 17 µM.

Turning to `O=S(=O)(c1ccccc1)n1c2cc(O)c(O)cc2c2cc(O)c(O)cc21`, the IC50 in data set [1] was 24 µM; in data set [2] it was more than 600 µM.

For the molecule `CCn1c(=O)c2c(O)c(O)ccc2c2cc(O)c(O)cc21`, the values for the IC50 in data set [1] and in data set [2] were 11 µM and 541 µM, respectively.

Regarding `O=C(c1ccccc1)n1c2cc(O)c(O)cc2c2ccc(O)c(O)c21`, the IC50 in data set [1] amounted to 0.9 µM; in data set [2], 240 µM.

By Ki is commonly meant a dissociation constant, usually derived from enzyme kinetics or from competition with a known ligand. Read a high Ki as a looser hold on the target. One may read the Km as the concentration of substrate that gives half-maximal velocity. Regarding `Oc1cc2[nH]c3cc(O)c(O)cc3c2cc1O`, the Ki in data set [3] is 1.06 µM and 0.53 µM. Besides, in data set [3], the Km was 68.1 µM and 29.2 µM. Also, the IC50 in data set [1] was 1.5 µM; in data set [2], 58 µM.

Consider `Oc1cc2c3cc(O)c(O)cc3n(Cc3ccccc3)c2cc1O`, for which the IC50 came to 7 µM in data set [1] and 115 µM in data set [2].

For the molecule `O=c1c2c(O)c(O)ccc2c2cc(O)c(O)cc2n1Cc1ccccc1`, the concentration for half-maximal inhibition (IC50) in data set [1] was determined as 21 µM; in data set [2], 284 µM.

As for `O=C(c1ccc(C(F)(F)F)cc1)n1c2cc(O)c(O)cc2c2c(Br)cc(O)c(O)c21`, the IC50 was 2 µM in data set [1] and 7 µM in data set [2].

As to `Oc1cc2c3ccc(O)c(O)c3n(CCCc3ccccc3)c2cc1O`, the IC50 in data set [1] and in data set [2] was 0.5 µM in each case.

Regarding `O=c1c2c(O)c(O)ccc2c2cc(O)c(O)cc2n1Cc1ccc([N+](=O)[O-])cc1`, the IC50 in data set [1] was 61 µM; in data set [2] it was 309 µM.

As to `O=c1c2c(O)c(O)ccc2c2cc(O)c(O)cc2n1Cc1ccc(Cl)c(Cl)c1`, the results for the IC50 in data set [1] and in data set [2] were 197 µM and 410 µM, respectively.

Consider `O=c1c2cc(O)c(O)cc2c2cc(O)c(O)cc2n1Cc1ccccc1`, for which the values for the IC50 in data set [1] and in data set [2] were 5.4 µM and 390 µM, respectively.

For the molecule `Oc1cc2c3ccc(O)c(O)c3n(Cc3ccc(C(F)(F)F)cc3)c2cc1O`, the figures for the IC50 in data set [1] and in data set [2] were 9 µM and 50 µM, respectively.

For `O=C(CCc1ccccc1)n1c2cc(O)c(O)cc2c2ccc(O)c(O)c21`, the IC50 in data set [1] worked out at 0.4 µM; in data set [2], 2.3 µM.

`CCn1c(=O)c2cc(O)c(O)cc2c2cc(O)c(O)cc21`: the IC50 in data set [1] was 4.1 µM; in data set [2], more than 2000 µM.

Take `CC(C)(C)c1ccc(C(=O)n2c3cc(O)c(O)cc3c3c(Br)cc(O)c(O)c32)cc1`: the IC50 in data set [1] was found to be 12 µM; in data set [2], 40 µM.

Take `Cc1cccc(Cn2c3cc(O)c(O)cc3c3ccc(O)c(O)c32)c1`: the IC50 in data set [1] turned out to be 1.7 µM; in data set [2] it was 23 µM.

As for `O=c1oc2c(O)c(O)cc3c(=O)oc4c(O)c(O)cc1c4c23` [ELLAGIC ACID], the IC50 in data set [1] came to 0.3 µM; in data set [2] it was 0.6 µM.
